CAL PDZ FP-1 – blocks peptide binding to the human CAL PDZ domain | inhibition, % at 24.9 µM | Q9HD26 | hit rate 0.92% among 300,000 | purified CAL PDZ, TMR-peptide fluorescence polarization, 1 h;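 active = mean inhibition of at least 30% with at least half of replicates also reaching 30%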;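 also: 0% = DMSO neutral control and 100% = excess unlabeled competitor peptide PRC23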
ARNT TACC3 PPI – disruptors of human ARNT/TACC3 interaction. inhibition, % at 9.99 µM. AlphaScreen His-ARNT PAS-B/GST-TACC3 binding, luminescence; TACC3 fragment carries E629A point mutation. hit rate 0.66% among 390,000;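 active = mean inhibition of replicates at least 50% and at least half of replicates each reaching 50%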;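 also: 0% = complete ARNT plus TACC3 wells and 100% = ARNT alone without TACC3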
CAL PDZ FP-2 – human CAL PDZ-peptide interaction inhibition. Q9HD26. purified CAL PDZ, TMR-peptide fluorescence polarization, 1 h. inhibition, % at 20 µM. hit rate 0.02% among 330,000. AID 504414;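 active = highest replicate inhibition of at least 40%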;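 also: plate controls were DMSO neutral control wells for no effect and unlabeled competitor peptide control wells for full effect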
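Material – purified CerCALP PDZ construct · Detection – FP readout, S and P plane fluorescence · Measure – percent inhibition from loss of millipolarization · Controls – unlabelled peptide for full inhibition, DMSO wells as neutral · Probe or stimulus – TMR-labelled reporter peptide T*-PRC34 bound in PDZ groove · Times – 1 h at RT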
* hit, by the source's call; x = no result given. This is a sample that favours compounds with a hit; in the whole collection about 1.2% have one here.

SMILES	CAL PDZ FP-1	ARNT TACC3 PPI	CAL PDZ FP-2
O=C(NCc1ccccn1)c1ccco1	0	-1	-2
C[C@@H]1CN([C@H](C)CO)C(=O)c2cc(NC(=O)NC3CCCCC3)ccc2O[C@@H]1CN(C)S(=O)(=O)c1cn(C)cn1	x	-5	x
Cc1ccc(CN(C)C[C@@H]2OCc3cn(nn3)CCCC(=O)N([C@H](C)CO)C[C@@H]2C)cc1	x	-3	x
COCCn1c(-c2ccc(OC)cc2)cnc1SCC(=O)Nc1cc(C)on1	2	-9	-1
Cc1nnc(Nc2ccccn2)c2ccccc12	-1	33*	1
COc1cccc(CNC(=O)[C@H]2[C@H](CO)[C@H]3Cn4c(ccc(-c5cccnc5)c4=O)[C@H]3N2C)c1	x	0	x
CCC(=O)N(C)C[C@H]1Oc2cc(C#CCN(C)C)ccc2S(=O)(=O)N([C@@H](C)CO)C[C@H]1C	x	-8	x
Cc1cccc(NC(=O)Cn2cnc3c(oc4ccccc43)c2=O)c1C	-6	-4	62*
CCCCC(=O)NC(=S)NNC(=O)CCc1ccccc1	-3	29*	-2
O=C(NC1=C(Nc2ccc(Cl)cc2)C(=O)c2ccccc2C1=O)c1ccccc1	-1	51*	1
CN(C)CC(=O)c1c(N)n(Cc2ccccc2)c(=O)n(C)c1=O	82*	-4	-2
CCCNC(=O)C(=O)NCC1CCCN1CC (stereo not given)	33*	-2	30
CC(=O)Nc1ccc(NCC(=O)c2ccccc2)cc1	50*	-2	-1
Cc1ccc(NC(=O)c2ccc(S(=O)(=O)N3CCCCCC3)cc2)nc1	1	-2	-4
COc1ccccc1-c1cn(CC[C@H]2CC[C@H](NC(=O)C3CCC3)[C@H](CO)O2)nn1	x	-16	x
C[C@H](CO)N1C[C@H](C)[C@H](CN(C)Cc2ccccc2)Oc2ncc(C#CC3(O)CCCC3)cc2C1=O	x	1	x
COCC(=O)N(Cc1cc2ccccc2[nH]c1=O)c1ccc(OC)cc1	62*	4	0
Cc1cccc(NC(=S)N2CCN(C(=O)C3CCCO3)CC2)c1 (stereo not given)	67*	0	-2
CCCN(C)C[C@H]1Oc2ncc(C#CCC(C)C)cc2C(=O)N([C@@H](C)CO)C[C@@H]1C	x	-2	x
COc1ccccc1/C=C/C=N/n1c(-c2cc(C)[nH]n2)n[nH]c1=S	-5	-1	0
Cc1cc(OCc2cccc(Cl)c2)c(C)cc1CN1CCOCC1	-2	-9	-2
O=S(=O)(c1ccccc1)c1nc(-c2ccco2)oc1N1CCCCC1	42*	0	-1
COC(=O)Cc1ccc(NC(=S)Nc2cccc(C)n2)cc1	53*	2	-2
Cc1ccc(NC(=O)CN(C)C(C)C(=O)Nc2ccc(S(=O)(=O)N3CCCC3)cc2)cc1 (stereo not given)	-2	0	-3
CC(C)NC(=O)N1C[C@H]2[C@@H](c3ccccc31)[C@@H](CO)N2C(=O)Nc1ccccc1	x	0	x
SMILES	CAL PDZ FP-1	ARNT TACC3 PPI	CAL PDZ FP-2
C/C=N/NC(=O)c1cc(Br)ccc1O	-2	x	0
NC(=N\N=Cc1ccco1)/C(N)=N/N=Cc1ccco1	-1	63*	-3
CSc1cccc(NC(=O)CCNS(=O)(=O)c2ccc3[nH]c(=O)oc3c2)c1	-4	14	-3
COc1ccc(CC(=O)N/N=C(\C)CC(=O)Nc2ccc(N(C)C)cc2)cc1OC	x	19	0
C[C@@H]1CN([C@@H](C)CO)C(=O)c2cc(N(C)C)ccc2O[C@@H]1CN(C)Cc1ccc(C(F)(F)F)cc1	x	8	x
CCn1c(SCC(=O)Nc2cccc(OC)c2)nc2ccccc2c1=O	0	-1	-2
Cc1oc(-c2ccc(Cl)cc2)nc1CS(=O)CC(=O)NCc1ccccc1 (stereo not given)	3	x	-2
CO[C@@H]1CN(C)C(=O)c2ccc(NC(=O)C3CCCC3)cc2OC[C@@H](C)NC[C@H]1C	x	-24	x
CCCN1C[C@@H](C)[C@@H](OC)CN(C)C(=O)c2cc(NC(=O)C3CCOCC3)ccc2OC[C@H]1C	x	-7	x
C[C@@H]1CN([C@@H](C)CO)C(=O)c2cc(-c3cccc(C#N)c3)cnc2O[C@@H]1CN(C)C(=O)C1CC1	x	-7	x

From PubChem BioAssay
